The text below walks through data of BindingDB's records for doi:10.1021/jm960807v (University of Florence, 1997).

This assay deals with T1, 3-oxo-5-alpha-steroid 4-dehydrogenase 2 (Homo sapiens, UniProt P31213).
T1 sequence (P31213 whole entry): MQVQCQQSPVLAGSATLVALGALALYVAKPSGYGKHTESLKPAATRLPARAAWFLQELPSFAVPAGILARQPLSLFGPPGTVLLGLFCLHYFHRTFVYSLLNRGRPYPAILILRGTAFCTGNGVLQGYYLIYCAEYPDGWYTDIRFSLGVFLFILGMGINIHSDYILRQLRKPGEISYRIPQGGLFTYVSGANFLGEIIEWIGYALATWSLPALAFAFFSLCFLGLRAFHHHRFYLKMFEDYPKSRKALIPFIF
Kind of assay: Inhibitory activity against 5-alpha Reductase-2 on human prostate homogenates from surgically derived benign hyperplastic tissue. Put shortly:
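Benign hyperplastic human prostate tissue, stored at -80 °C, was homogenized near 0 °C in 50 mM TRIS pH 7.4 with salts, nicotinamide and sucrose, spun at 200g, and the combined supernatants were used. Homogenate (0.1 mg protein) was incubated with 30 nM testosterone (9% [3H]) and 0.3 mM NADPH for 30 min at 37 °C, with the inhibitor added alongside the substrate. Inhibitor range was 10⁻¹⁰–10⁻⁵ M. DHT conversion was read by TLC and scintillation, in duplicate.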

Broadly, the IC50 is the point on the concentration scale where inhibition reaches its midpoint. Lower therefore signals higher potency. As for `C[C@]12CC=C3[C@@H](CCC4=CC(=O)CCN43)C1CCC2=O` (some centres not stated), the IC50 turned out to be 4.6 µM.

`C[C@]12CCC3=C4C(=O)CCN=C4CCC3[C@@H]1CCC2=O` (some centres not stated) had a half-inhibitory concentration (IC50) above 100 µM.
